Source: PMC4120251 (Journal of Alzheimer's disease : JAD, 2013)
Like-named read-outs stand apart in the source and are kept apart here.

How the values were obtained:
[1] = in vivo; cited from earlier work
[2] = system: Iba-1 activated microglia; assay: Activated microglia by Iba-1 immunostaining; assay type: in vivo; conditions: APP/PS1ΔE9 mice, 50 μg/mouse RO 3 times a week for 6 weeks, n = 8
In short: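 Right hemisphere fixed in buffered formaldehyde after saline perfusion under ketamine/xylazine. Free-floating 30 μm sections were stained with rabbit polyclonal anti-Iba-1 (1:250) and a Vectastain rabbit IgG kit. Four coronal sections per brain were imaged and converted to grayscale. Iba-1-positive area was measured over cortex and hippocampus and expressed as burden (% stained surface of total area). Mice were 4-month-old males.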

[3] = assay type: in vivo, mouse; conditions: ApoE null mice
U251 astrocytes [4] = assay: Cell viability, MTT assay; assay type: cell-based, human; conditions: U251 cells, 0 to 10 μg/ml, 24 h, n = 4
In short: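 U251-MG astroglioma cells were grown in DMEM/Ham's F-12 with 10 mM HEPES, 2 mM L-glutamine, penicillin/streptomycin and 10% FBS. Cells were exposed to test compound for 24 h, and viability was read by MTT reduction using a TOX-1 kit.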

[5] = Plasma total cholesterol in APP/PS1ΔE9 mice; assay type: in vivo, mouse; conditions: peptide group before treatment, mean ± SEM, n = 8
In short: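 Plasma total cholesterol was determined colorimetrically with Infinity cholesterol reagent at baseline and after 6 weeks of treatment. Mice were 4-month-old male transgenics.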

IL-6 = IL-6 ELISA in TBS soluble brain homogenate; assay type: in vivo; conditions: APP/PS1ΔE9 mice, 50 μg/mouse RO 3 times a week for 6 weeks, p < 0.05
In short: (§1)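 Saline-perfused cortex and hippocampus were homogenized in 15 volumes of ice-cold TBS (pH 7.4) with protease inhibitors. Homogenate was spun at 20,000g for 20 min at 4°C, and the supernatant (TBS-soluble fraction) was assayed with a commercial sandwich ELISA following the kit protocol. Values were normalized to total protein (BCA). Mice were 4-month-old males; controls received an equal volume of saline.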

TNF-α = TNF-α ELISA in TBS soluble brain homogenate; assay type: in vivo; conditions: APP/PS1ΔE9 mice, 50 μg/mouse RO 3 times a week for 6 weeks, p < 0.05
In short: as §1

U251 astrocytes [6] = assay: Secretion of ApoE, human ApoE ELISA of media; assay type: cell-based; conditions: no ox-PAPC or oAβ42, ApoE in media by ELISA, n = 6
[7] = Tissue bioavailability: 14C-labeled peptide in brain; assay type: in vivo, mouse; conditions: 14C-labeled peptide via tail vein, brain at 6 h

Substance: Ac-LRKLRKRLLRDWLKAFYDKVAEKLKEAF-NH2 [Ac-hE18A-NH2]
- half-life in plasma, rapid phase [1]: 1.6 min
- half-life in plasma, slow phase [1]: 96.6 min
- reduction in the amount of activated microglia (Iba-1 staining) [2]: 13%
- number of Iba-1 immunopositive activated microglia versus saline ([2]; p < 0.05): significantly reduced
- change in plasma cholesterol levels compared to baseline ([3]; retro-orbital (RO), 5 min): 52 ± 3%
- change in plasma cholesterol levels compared to baseline ([3]; retro-orbital (RO), 5 h): 17.2 ± 2%
- change in plasma cholesterol levels compared to baseline ([3]; tail vein, 5 min): 52 ± 4%
- change in plasma cholesterol levels compared to baseline ([3]; tail vein, 5 h): 14 ± 1%
- toxicity (cell viability) compared to control (U251 astrocytes [4]): no toxicity
- plasma cholesterol at baseline [5]: 165.3 ± 10.3 mg/dL
- IL-6 level in TBS soluble fraction of brain homogenate versus control (IL-6): decreased significantly
- TNF-α level in TBS soluble fraction of brain homogenate versus control (TNF-α): decreased significantly
- enhancement of ApoE secretion by peptide by itself (U251 astrocytes [6]): about 25%
- peptide crossing BBB, fraction of the injected dose [7]: 0.13 % of the injected dose
